According to article PMC12069892 (Acta Pharmaceutica Sinica. B, 2025):
Converted amounts (≈) assume the structure as drawn.

Experiments:
[1] = test system: P. aeruginosa DK2; assay: MIC by micro broth dilution; type: cell-based, Pseudomonas aeruginosa; conditions: for MIC: Pseudomonas aeruginosa, DK2, 18 h, read-out: MIC, derivative alone, P. aeruginosa DK2, 18 h, 100% growth inhibition; for MIC, antibiotic alone: P. aeruginosa DK2
[2] = test system: P. aeruginosa DK2; assay: Oxidative stress; type: cell-based, Pseudomonas aeruginosa; conditions: PB 0.25 or 0.5 μg/mL; 15 or A22 4 or 8 μg/mL, with or without PB
In short: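 Culture diluted to 0.01 and treated with compounds. At OD600 1.0, 3 mL collected, washed in 1 mL PBS, then resuspended in PBS with 0.2 mol/L H2O2 and shaken 15 min at 37 ℃. Suspensions diluted 10^1–10^7 in PBS, 5 μL spotted onto LB agar, and incubated 37 ℃ for 1–2 days before colony counting.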

[3] = test system: P. aeruginosa DK2; assay: Resistance assay by serial passaging; type: cell-based, Pseudomonas aeruginosa; conditions: passaged with PB alone (64 μg/mL); start 256 μg/mL
[4] = test system: P. aeruginosa DK2; assay: Time-kill assay; type: cell-based, Pseudomonas aeruginosa; conditions: for Effect on bacterial growth when used alone (time-kill): A22 10 or 20 μmol/L, PB 0.5 or 1 μg/mL
[5] = test system: P. aeruginosa PAO1; assay: C. elegans liquid medium killing and rescue assay; type: in vivo, Caenorhabditis elegans
[6] = target: CYP2C19 (Homo sapiens, UniProt P33261); assay: Human CYP450 inhibition assay; type: in vitro ADME; conditions: Inhibition for CYP isoforms IC50, 2C19, human liver microsomes, 40 min
[7] = test system: P. aeruginosa DK2; assay: Intracellular ROS detection; type: cell-based, Pseudomonas aeruginosa; conditions: alone and in combination with PB
In short: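 Drug-treated bacteria collected and suspended in DCFH-DA (final 10 μmol/L), then incubated 20 min at 37 ℃. Cells resuspended in LB, centrifuged 5000 rpm for 5 min and washed to remove free probe. Fluorescence read at 488 nm excitation and 525 nm emission.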

[8] = target: CYP2C9 (Homo sapiens, UniProt P11712); assay: Human CYP450 inhibition assay; type: in vitro ADME
[9] = target: CYP3A4 (Homo sapiens, UniProt P08684); assay: Human CYP450 inhibition assay; type: in vitro ADME
[10] = target: CYP2D6 (Homo sapiens, UniProt P10635); assay: Human CYP450 inhibition assay; type: in vitro ADME
[11] = test system: P. aeruginosa DK2; assay: Bacterial ATP level assay; type: cell-based, Pseudomonas aeruginosa
In short: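 Cells treated with compounds singly and in combination and harvested at OD600 = 1.0 (2 mL), centrifuged, then extraction solution added. Lysed by sonication in an ice bath; extract kept on ice. Absorbance read at 340 nm at 10 s and again after 3 min at 25 ℃ using a commercial ATP kit. ATP expressed relative to control.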

[12] = Stability in liver microsomes; type: in vitro ADME, mouse
[13] = target: T1, CYP2C8 (Homo sapiens, UniProt P10632); assay: Human CYP450 inhibition assay; type: in vitro ADME
T1 sequence (P10632 1-490): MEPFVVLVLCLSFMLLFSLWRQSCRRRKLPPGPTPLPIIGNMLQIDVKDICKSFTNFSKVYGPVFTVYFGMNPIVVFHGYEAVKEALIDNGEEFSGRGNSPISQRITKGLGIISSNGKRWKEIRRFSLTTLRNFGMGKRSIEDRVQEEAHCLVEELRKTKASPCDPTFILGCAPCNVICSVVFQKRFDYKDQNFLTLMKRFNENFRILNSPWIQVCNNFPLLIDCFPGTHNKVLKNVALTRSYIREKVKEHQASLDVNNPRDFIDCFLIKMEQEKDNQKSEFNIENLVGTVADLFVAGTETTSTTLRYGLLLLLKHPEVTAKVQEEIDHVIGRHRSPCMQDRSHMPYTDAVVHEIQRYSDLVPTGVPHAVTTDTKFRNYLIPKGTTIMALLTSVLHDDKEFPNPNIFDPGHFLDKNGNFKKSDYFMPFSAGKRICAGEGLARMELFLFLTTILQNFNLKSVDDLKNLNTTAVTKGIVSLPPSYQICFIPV

[14] = test system: 293 T; assay: Mammalian cytotoxicity, CCK8; type: cell-based; conditions: Homo sapiens, HEK-293T, 24 h, read-out: 293 T IC50, CCK8, 1 day incubation
In short: (§1)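 Cells seeded at 10,000 per well in medium with 10% serum. Serially diluted compound added 24 h later and incubated 1 day. Viability measured with CCK8 reagent per kit instructions and expressed as percent of vehicle-treated cells (set to 100).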

[15] = target: hERG potassium channels (Homo sapiens, UniProt Q12809); assay: hERG channel Qpatch assay; type: cell-based
[16] = Stability in liver microsomes; type: in vitro ADME, human
[17] = Plasma protein binding assay; type: in vitro ADME; conditions: human
In short: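 Equilibrium dialysis: compound-spiked plasma placed on the donor side, blank buffer on the receiver side, 5 h at 37 ℃; T0 plasma samples also taken. Donor and receiver aliquots matrix-matched with the opposite matrix. Quenched with acetonitrile containing internal standard, vortexed, centrifuged 4000×g 10 min, and supernatant diluted with water. Analysed by LC–MS/MS alongside reference compounds.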

[18] = target: T2, CYP2B6 (Homo sapiens, UniProt P20813); assay: Human CYP450 inhibition assay; type: in vitro ADME
T2 sequence (P20813 1-491): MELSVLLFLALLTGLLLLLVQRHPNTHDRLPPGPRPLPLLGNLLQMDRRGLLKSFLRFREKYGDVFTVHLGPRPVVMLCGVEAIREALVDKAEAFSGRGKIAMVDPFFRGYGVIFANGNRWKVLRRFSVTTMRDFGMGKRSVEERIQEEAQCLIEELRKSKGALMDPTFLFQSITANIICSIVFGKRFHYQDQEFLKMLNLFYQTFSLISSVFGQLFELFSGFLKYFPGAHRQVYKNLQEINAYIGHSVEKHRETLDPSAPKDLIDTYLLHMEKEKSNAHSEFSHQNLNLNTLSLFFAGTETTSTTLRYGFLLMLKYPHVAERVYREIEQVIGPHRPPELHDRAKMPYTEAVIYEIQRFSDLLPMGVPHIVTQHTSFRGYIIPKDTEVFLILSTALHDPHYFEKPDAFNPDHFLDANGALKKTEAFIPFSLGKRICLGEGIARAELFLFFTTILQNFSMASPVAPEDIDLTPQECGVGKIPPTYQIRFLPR

[19] = test system: P. aeruginosa DK2; assay: Intracellular NADH oxidase; type: cell-based, Pseudomonas aeruginosa
In short: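 Bacteria treated with compounds singly and in combination; 1 mL harvested at OD600 = 1.0. NOX activity measured with a commercial kit by its extraction method and expressed as relative activity.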

[20] = test system: P. aeruginosa DK2; assay: Murine wound infection model; type: in vivo, BALB/c female mice; conditions: mouse
In short: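 Female mice, 6–8 weeks old and 20–22 g, were anesthetized with 4% chloral hydrate and shaved dorsally. A ~5 mm wound was made and inoculated with 30 μL DK2 (5 × 10^8 CFU). From 48 h post-infection, wounds received saline, polymyxin alone, or polymyxin plus test compound twice daily. Test compound was given in saline with 0.1% Tween 80 and polymyxin in saline. Wounds and body weight were monitored daily. Wound tissue was homogenized in sterile PBS and plated for CFU.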

[21] = target: T3, CYP1A2 (Homo sapiens, UniProt P05177); assay: Human CYP450 inhibition assay; type: in vitro ADME
T3 sequence (P05177 1-516): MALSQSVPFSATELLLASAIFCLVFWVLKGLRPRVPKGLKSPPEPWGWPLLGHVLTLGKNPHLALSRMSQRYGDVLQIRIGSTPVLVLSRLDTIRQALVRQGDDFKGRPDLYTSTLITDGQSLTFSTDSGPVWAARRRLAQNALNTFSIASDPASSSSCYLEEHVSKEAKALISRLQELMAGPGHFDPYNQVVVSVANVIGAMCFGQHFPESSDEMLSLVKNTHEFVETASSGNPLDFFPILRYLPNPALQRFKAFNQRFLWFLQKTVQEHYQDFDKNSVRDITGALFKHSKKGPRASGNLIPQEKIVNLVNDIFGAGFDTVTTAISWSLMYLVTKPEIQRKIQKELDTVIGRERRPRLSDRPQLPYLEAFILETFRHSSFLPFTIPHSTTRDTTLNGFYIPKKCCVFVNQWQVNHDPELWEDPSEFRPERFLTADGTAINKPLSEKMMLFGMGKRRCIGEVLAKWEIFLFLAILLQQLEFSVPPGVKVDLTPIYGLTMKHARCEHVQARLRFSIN

[22] = Water solubility assay; type: physicochemical; conditions: thermodynamic from solid
In short: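 Standard curve made from methanol solutions (0.56–0.0011 mg/mL) using HPLC UV peak area at 254 nm. Excess solid stirred in water for 24 h to give a […] solution, then analysed by HPLC at 254 nm. Solubility calculated from the standard curve.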

[23] = test system: P. aeruginosa DK2; assay: Biofilm production assay; type: cell-based, Pseudomonas aeruginosa
In short: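 Overnight LB culture (37 ℃, 200 rpm) diluted to OD600 0.01 and treated with compound alone or with polymyxin B. Cells inoculated 1:100 into CPG medium and grown 24 h at 37 ℃, then stained 30 min with 0.1% crystal violet. After water rinses and 1 h air drying, dye solubilised in 95% ethanol; OD570 read. For imaging, coverslip biofilms washed with PBS (pH 7.2), dried 60 ℃ 30 min, stained 15 min with acridine orange/ethidium bromide and examined by confocal microscopy.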

[24] = test system: HUVEC; assay: Mammalian cytotoxicity, CCK8; type: cell-based; conditions: Homo sapiens, 24 h, read-out: HUVEC IC50, CCK8, 1 day incubation
In short: as §1

Sequence of CYP2D6 (P10635 whole entry): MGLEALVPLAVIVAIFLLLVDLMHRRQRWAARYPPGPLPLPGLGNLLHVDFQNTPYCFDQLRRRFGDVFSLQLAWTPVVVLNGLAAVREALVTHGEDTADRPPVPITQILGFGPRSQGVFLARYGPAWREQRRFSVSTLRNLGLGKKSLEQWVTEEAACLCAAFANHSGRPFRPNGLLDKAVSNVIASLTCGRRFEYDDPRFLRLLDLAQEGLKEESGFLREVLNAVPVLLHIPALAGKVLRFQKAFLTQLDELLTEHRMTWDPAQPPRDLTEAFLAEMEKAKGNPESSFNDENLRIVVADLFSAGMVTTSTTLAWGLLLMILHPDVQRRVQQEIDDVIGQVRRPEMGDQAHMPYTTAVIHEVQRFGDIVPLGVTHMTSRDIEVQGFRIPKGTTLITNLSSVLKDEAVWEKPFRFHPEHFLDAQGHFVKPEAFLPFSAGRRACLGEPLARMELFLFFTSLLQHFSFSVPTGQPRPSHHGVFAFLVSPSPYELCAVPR
Sequence of hERG potassium channels (Q12809 whole entry): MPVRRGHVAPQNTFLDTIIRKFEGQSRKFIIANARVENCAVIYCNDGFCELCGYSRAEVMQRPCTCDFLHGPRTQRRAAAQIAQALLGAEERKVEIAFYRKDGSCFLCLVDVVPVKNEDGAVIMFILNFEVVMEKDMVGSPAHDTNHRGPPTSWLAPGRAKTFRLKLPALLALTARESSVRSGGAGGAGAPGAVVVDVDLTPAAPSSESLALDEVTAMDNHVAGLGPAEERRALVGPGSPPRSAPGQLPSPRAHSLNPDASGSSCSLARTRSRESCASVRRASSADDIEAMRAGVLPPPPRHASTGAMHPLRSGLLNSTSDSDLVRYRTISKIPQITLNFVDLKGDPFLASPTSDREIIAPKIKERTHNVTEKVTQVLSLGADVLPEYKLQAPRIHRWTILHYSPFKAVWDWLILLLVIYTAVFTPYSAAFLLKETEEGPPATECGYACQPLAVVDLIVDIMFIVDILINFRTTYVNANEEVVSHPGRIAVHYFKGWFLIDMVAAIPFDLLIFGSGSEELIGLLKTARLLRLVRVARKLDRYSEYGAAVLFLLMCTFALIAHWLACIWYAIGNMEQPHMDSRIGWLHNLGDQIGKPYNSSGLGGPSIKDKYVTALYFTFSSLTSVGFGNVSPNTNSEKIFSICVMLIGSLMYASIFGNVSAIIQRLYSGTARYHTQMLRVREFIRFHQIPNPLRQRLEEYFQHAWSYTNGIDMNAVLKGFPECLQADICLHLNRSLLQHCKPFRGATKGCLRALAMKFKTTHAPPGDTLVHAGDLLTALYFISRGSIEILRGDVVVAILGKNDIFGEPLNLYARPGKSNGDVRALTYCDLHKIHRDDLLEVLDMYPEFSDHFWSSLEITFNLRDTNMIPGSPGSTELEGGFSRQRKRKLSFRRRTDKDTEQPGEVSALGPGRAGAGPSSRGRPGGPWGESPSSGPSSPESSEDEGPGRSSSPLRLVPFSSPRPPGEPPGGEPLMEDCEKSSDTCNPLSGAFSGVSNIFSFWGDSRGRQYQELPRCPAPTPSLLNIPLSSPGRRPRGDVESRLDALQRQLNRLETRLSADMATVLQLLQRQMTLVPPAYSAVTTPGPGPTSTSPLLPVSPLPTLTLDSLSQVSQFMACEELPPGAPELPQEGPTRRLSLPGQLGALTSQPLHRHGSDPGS
Sequence of CYP2C9 (P11712 whole entry): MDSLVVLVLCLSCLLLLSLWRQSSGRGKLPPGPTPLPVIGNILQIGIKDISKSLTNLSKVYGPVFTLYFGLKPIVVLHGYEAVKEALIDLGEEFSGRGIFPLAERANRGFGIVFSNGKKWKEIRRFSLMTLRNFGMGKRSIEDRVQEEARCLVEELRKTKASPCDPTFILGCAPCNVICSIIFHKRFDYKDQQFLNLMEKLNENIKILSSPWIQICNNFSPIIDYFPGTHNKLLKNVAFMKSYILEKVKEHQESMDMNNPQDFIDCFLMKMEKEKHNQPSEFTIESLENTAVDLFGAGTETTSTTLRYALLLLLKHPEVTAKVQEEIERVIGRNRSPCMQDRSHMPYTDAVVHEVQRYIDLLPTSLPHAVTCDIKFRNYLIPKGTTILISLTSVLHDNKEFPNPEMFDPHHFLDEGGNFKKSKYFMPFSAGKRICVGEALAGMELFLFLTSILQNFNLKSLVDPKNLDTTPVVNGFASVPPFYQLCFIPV
Sequence of CYP3A4 (P08684 whole entry): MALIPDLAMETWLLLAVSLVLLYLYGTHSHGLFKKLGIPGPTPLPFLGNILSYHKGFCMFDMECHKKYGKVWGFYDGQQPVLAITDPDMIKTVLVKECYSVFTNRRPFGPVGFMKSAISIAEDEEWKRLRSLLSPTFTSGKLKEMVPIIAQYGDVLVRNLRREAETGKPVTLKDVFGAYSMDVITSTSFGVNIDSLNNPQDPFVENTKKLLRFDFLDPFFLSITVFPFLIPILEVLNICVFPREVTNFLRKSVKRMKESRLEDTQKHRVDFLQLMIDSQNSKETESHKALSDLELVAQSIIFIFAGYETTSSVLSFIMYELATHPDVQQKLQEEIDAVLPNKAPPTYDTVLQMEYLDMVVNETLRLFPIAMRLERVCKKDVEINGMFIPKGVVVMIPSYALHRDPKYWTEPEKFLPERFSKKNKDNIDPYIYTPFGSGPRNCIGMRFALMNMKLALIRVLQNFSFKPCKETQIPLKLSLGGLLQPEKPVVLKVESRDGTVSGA
Sequence of CYP2C19 (P33261 whole entry, canonical isoform): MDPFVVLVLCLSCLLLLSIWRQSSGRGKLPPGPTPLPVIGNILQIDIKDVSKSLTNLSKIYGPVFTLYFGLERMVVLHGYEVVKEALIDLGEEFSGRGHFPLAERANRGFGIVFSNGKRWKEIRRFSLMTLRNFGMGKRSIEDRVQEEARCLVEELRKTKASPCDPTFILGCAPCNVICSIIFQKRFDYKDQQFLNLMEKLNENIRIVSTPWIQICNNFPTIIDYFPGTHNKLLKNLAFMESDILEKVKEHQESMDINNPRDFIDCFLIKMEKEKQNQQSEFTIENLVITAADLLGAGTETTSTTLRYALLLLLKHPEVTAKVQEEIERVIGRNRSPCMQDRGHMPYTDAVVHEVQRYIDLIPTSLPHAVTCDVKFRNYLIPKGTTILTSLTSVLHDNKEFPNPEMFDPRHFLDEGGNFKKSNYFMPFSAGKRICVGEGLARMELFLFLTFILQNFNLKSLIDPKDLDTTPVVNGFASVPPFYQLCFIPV

O=C(Nc1ccc([N+](=O)[O-])cc1O)c1cc(F)ccc1O [A20]
MIC [1]: 50 to 100 µM (≈ 14.6 to 29.2 µg/mL)

O=C(Nc1ccc([N+](=O)[O-])cc1C(F)(F)F)c1cc(F)ccc1O [A25]
MIC [1]: 50 to 100 µM (≈ 17.2 to 34.4 µg/mL)

O=C(NNc1ccc([N+](=O)[O-])cc1Cl)c1cc(F)ccc1O [A3]
MIC [1]: 50 to 100 µM (≈ 16.3 to 32.6 µg/mL)

Polymyxin B [reference compound]
CFU under oxidative stress (H2O2) [2]: did not reduce CFU
MIC of PB after 14 generations [3]: 1024 µg/mL
MIC, antibiotic alone [1]: 256 µg/mL
Effect on bacterial growth when used alone (time-kill) [4]: neither A22 (10 μmol/L = 3.67 μg/mL, or 20 μmol/L = 7.34 μg/mL) nor PB (0.5 or 1 μg/mL) significantly affected bacterial growth

Colistin [reference compound]
MIC, antibiotic alone [1]: > 256 µg/mL

O=C(Nc1ccc(C(F)(F)F)cc1C(F)(F)F)c1cc(F)ccc1O [A22]
Survival of PAO1-infected worms, combination ([5]; 8 μg/mL A22 and 8 μg/mL PB): synergistically extended the lifespan of the worms
Survival of PAO1-infected worms, monotherapy ([5]; C. elegans N2 infected with P. aeruginosa PAO1): neither A22 nor PB had significant therapeutic effects
IC50 [6]: 20.5 µM
CFU under oxidative stress (H2O2) [2]: significantly reduced CFU
ROS levels [7]: significantly elevating ROS levels
IC50 [8]: 0.29 µM
IC50 [9]: > 33 µM
IC50 [10]: 1.88 µM
ATP levels, monotherapy [11]: reduced ATP levels
Reduction in ATP levels, combined with PB [11]: even more pronounced
MLM Remaining (t = 1 h) ([12]; mouse liver microsomes): 46.31%
half-life ([12]; mouse, liver microsomes, pH 7.4): 54.4 min
IC50 [13]: 2.61 µM
IC50 [14]: > 150 µM
IC50 [15]: 6.94 µM
HLM Remaining (t = 1 h) ([16]; human liver microsomes): 23.96%
half-life ([16]; human, liver microsomes, pH 7.4): 29.1 min
fraction unbound at 5 h [17]: 0.0206
IC50 [18]: > 33 µM
NOX activity, compound alone [19]: significantly increased
NOX activity, in combination with PB [19]: further significant increase
Bacterial load in infected wounds, combination ([20]; A22 10 mg/kg and PB 1 mg/kg, versus control and monotherapy): significantly reduced bacterial loads in the infected wounds
Bacterial load in infected wounds, monotherapy ([20]; A22 10 mg/kg or PB 1 mg/kg, after 7 days of treatment): neither A22 monotherapy (10 mg/kg) nor PB monotherapy (1 mg/kg) exhibited significant antibacterial effects
IC50 [21]: 6.13 µM
MIC [1]: > 1000 µM
solubility at 24 h [22]: 4 µg/mL (≈ 10.9 µM)
Inhibitory effect on biofilm formation, combination ([23]; 8 μg/mL A22 with 0.25 or 0.5 μg/mL PB): significantly enhanced
Biofilm formation, A22 alone ([23]; 4 and 8 μg/mL, crystal violet and CLSM): potent inhibitory activity against biofilm formation
IC50 [24]: > 150 µM
Time of complete inhibition of bacterial growth ([4]; A22 10 μmol/L with PB 1 μg/mL): 36 h
Time of complete inhibition of bacterial growth ([4]; A22 20 μmol/L with PB 1 μg/mL): 24 h
Effect on bacterial growth when used alone (time-kill) [4]: neither A22 (10 μmol/L = 3.67 μg/mL, or 20 μmol/L = 7.34 μg/mL) nor PB (0.5 or 1 μg/mL) significantly affected bacterial growth
Time of first substantial reduction in CFUs ([4]; A22 combined with PB): 2 h
